{
  "source": "ChEMBL document CHEMBL4219235",
  "about": "“Novel fatty acid chain modified GLP-1 derivatives with prolonged in vivo glucose-lowering ability and balanced glucoregulatory activity” (Bioorg Med Chem, 2018)",
  "key": {"Mus musculus [1]": {"tested_on": "Mus musculus", "test": "Antidiabetic activity in STZ/diet-induced obese C57BL/6 mouse assessed as increase in serum adiponectin level at 25 nmol/kg, ip administered daily for 4 weeks measured post last dose", "type": "functional, organism-based", "method_in_brief": "(§1)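 Male C57BL/6J DIO mice on high-fat diet were treated for 4 weeks with saline as control; LFD-fed mice (n = 6/group) were used as normal reference. Water intake, food intake and body weight were recorded daily. Terminal serum leptin and adiponectin were measured by ELISA. TC, TG, HDL, LDL, ALT and AST were measured on a clinical chemistry analyzer.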"}, "Mus musculus [2]": {"tested_on": "Mus musculus", "test": "Antidiabetic activity in C57BL/6 mouse assessed as reduction in blood glucose level at 25 nmol/kg, ip treated 30 mins prior to glucose challenge measured up to 90 mins by IPGTT", "type": "functional, organism-based", "method_in_brief": "(§2)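 Male C57BL/6 mice, 6 weeks old, fasted overnight (12 h), n = 6/group; given 25 nmol/kg or saline i.p., then i.p. glucose challenge (2.0 g/kg) 30 min later, set as 0 h. Glucose challenges were repeated at 6 h intervals to mimic three meals a day. Blood glucose was followed and AUC calculated.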"}, "Mus musculus [3]": {"tested_on": "Mus musculus", "test": "Antidiabetic activity in STZ/diet-induced obese C57BL/6 mouse assessed as reduction in serum AST level at 25 nmol/kg, ip administered daily for 4 weeks measured post last dose", "type": "functional, organism-based", "method_in_brief": "as §1"}, "INS1 [4]": {"tested_on": "INS1", "test": "Cytoprotective activity against STZ-induced oxidative stress in rat INS-1 cells assessed as reduction in apoptosis at 10 nM after 24 hrs by Annexin-V-FITC/propidium iodide staining based flow cytometric analysis", "type": "functional, cell-based", "method_in_brief": "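INS-1 cells, about 5000/well, were seeded for 24 h, then exposed to glucolipotoxic medium, 50 µM H2O2 or 1 µM STZ, plus peptide at 10 nM, for 24 h. Apoptosis was analyzed by flow cytometry; triplicate, repeated three times.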"}, "Mus musculus [5]": {"tested_on": "Mus musculus", "test": "Antidiabetic activity in STZ/diet-induced obese C57BL/6 mouse assessed as reduction in serum total triglyceride level at 25 nmol/kg, ip administered daily for 4 weeks measured post last dose", "type": "functional, organism-based", "method_in_brief": "as §1"}, "Rattus norvegicus [6]": {"tested_on": "Rattus norvegicus", "test": "Antidiabetic activity in Sprague-Dawley rat assessed as blood glucose level at 25 nmol/kg, ip treated 30 mins prior to glucose challenge measured at 15 mins interval for 180 mins by OGTT (reference value: 13.8 +/- 1.31 nmol/L)", "type": "functional"}, "Mus musculus [7]": {"tested_on": "Mus musculus", "test": "Antidiabetic activity in STZ/diet-induced obese C57BL/6 mouse assessed as reduction in ratio of LDL to HDL level at 25 nmol/kg, ip administered daily for 4 weeks measured post last dose", "type": "functional, organism-based", "method_in_brief": "as §1"}, "Mus musculus [8]": {"tested_on": "Mus musculus", "test": "Antidiabetic activity in STZ/diet-induced obese C57BL/6 mouse assessed as reduction in body weight gain at 25 nmol/kg, ip administered daily for 4 weeks measured daily during compound dosing", "type": "functional, organism-based", "method_in_brief": "as §1"}, "Mus musculus [9]": {"tested_on": "Mus musculus", "test": "Hypoglycemic activity in STZ-induced diabetic Kunming mouse model assessed as time required to reduce blood glucose level of […] at 150 nmol/kg, ip administered as single dose", "type": "functional", "method_in_brief": "(§3)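 Non-fasted STZ-diabetic Kunming mice with free access to food and water received a single i.p. injection (25 or 150 nmol/kg) or saline; n = 6/group. Blood glucose was followed over time. Euglycemic duration was defined as time below 8.35 mmol/L, and glucose AUC0–36h was calculated.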"}, "Mus musculus [10]": {"tested_on": "Mus musculus", "test": "Antidiabetic activity in STZ-induced diabetic Kunming mouse model assessed as fasting blood glucose level at 25 nmol/kg, ip administered once daily for 3 weeks measured at 5 days interval for 21 days during compound dosing (reference value: […])", "type": "functional", "method_in_brief": "(§4)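 STZ diabetes induced with 40 mg/kg/day i.p. for 5 consecutive days after overnight fasting. Mice with fasting glucose ≥11.1 mM were grouped by matched body weight and dosed 25 nmol/kg i.p. once daily for 3 weeks; saline served as control. Fasting plasma glucose was measured every five days, and HbA1c at day 24; n = 6/group.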"}, "Mus musculus [11]": {"tested_on": "Mus musculus", "test": "Antidiabetic activity in C57BL/6 mouse assessed as reduction in blood glucose level at 25 nmol/kg, ip treated 30 mins prior to glucose challenge measured after 120 mins by IPGTT", "type": "functional, organism-based", "method_in_brief": "as §2"}, "Mus musculus [12]": {"tested_on": "Mus musculus", "test": "Antidiabetic activity in C57BL/6 mouse assessed as reduction in blood glucose AUC (0 to 120 mins) at 25 nmol/kg, ip treated 30 mins prior to glucose challenge by IPGTT", "type": "functional, organism-based", "method_in_brief": "as §2"}, "Mus musculus [13]": {"tested_on": "Mus musculus", "test": "Hypoglycemic activity in STZ-induced diabetic Kunming mouse model assessed as time required to reduce blood glucose level of […] at 25 nmol/kg, ip administered as single dose", "type": "functional", "method_in_brief": "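Non-fasted STZ-diabetic Kunming mice with free access to food and water received a single i.p. injection (25 or 150 nmol/kg) or saline; n = 6/group. Blood glucose was followed over time.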"}, "INS1 [14]": {"tested_on": "INS1", "test": "Cytoprotective activity against H2O2-induced glucolipotoxicity in rat INS-1 cells assessed as increase in cell viability at 1 to 100 nM after 24 hrs by MTT assay", "type": "functional, cell-based", "method_in_brief": "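INS-1 cells, about 5000/well, were seeded for 4 h, then stressed with one of: glucolipotoxic medium (25 mM glucose + 0.4 mM oleate-BSA), 50 µM H2O2 or 1 µM STZ. Peptide (1, 10 or 100 nM) was added and cells were incubated 24 h. Viability was read by MTT (200 µg/mL, 3 h, 37 °C), formazan dissolved in DMSO, A570. Triplicate, repeated three times.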"}, "Mus musculus [15]": {"tested_on": "Mus musculus", "test": "Antidiabetic activity in STZ/diet-induced obese C57BL/6 mouse assessed as reduction in serum leptin level at 25 nmol/kg, ip administered daily for 4 weeks measured post last dose", "type": "functional", "method_in_brief": "as §1"}, "Mus musculus [16]": {"tested_on": "Mus musculus", "test": "Hypoglycemic activity in STZ-induced diabetic Kunming mouse model assessed as reduction in glucose AUC (0 to 36 hrs) at 150 nmol/kg, ip administered as single dose", "type": "functional, organism-based", "method_in_brief": "as §3"}, "Mus musculus [17]": {"tested_on": "Mus musculus", "test": "Antidiabetic activity in STZ/diet-induced obese C57BL/6 mouse assessed as reduction in size of brown adipocytes at 25 nmol/kg, ip administered daily for 4 weeks measured post last dose", "type": "functional, organism-based"}, "Mus musculus [18]": {"tested_on": "Mus musculus", "test": "Antidiabetic activity in STZ/diet-induced obese C57BL/6 mouse assessed as reduction in serum total cholesterol level at 25 nmol/kg, ip administered daily for 4 weeks measured post last dose", "type": "functional, organism-based", "method_in_brief": "as §1"}, "Mus musculus [19]": {"tested_on": "Mus musculus", "test": "Antidiabetic activity in STZ-induced diabetic Kunming mouse model assessed as reduction in HbA1c level at 25 nmol/kg, ip administered once daily for 3 weeks measured at post last dose by Beckman coulter based method", "type": "functional, organism-based", "method_in_brief": "as §4"}, "Rattus norvegicus [20]": {"tested_on": "Rattus norvegicus", "test": "Antidiabetic activity in Sprague-Dawley rat assessed as reduction in blood glucose AUC at 25 nmol/kg, ip treated 30 mins prior to glucose challenge measured at 15 mins interval for 180 mins by OGTT", "type": "functional, organism-based"}, "Mus musculus [21]": {"tested_on": "Mus musculus", "test": "Antidiabetic activity in STZ/diet-induced obese C57BL/6 mouse assessed as reduction in cumulative food intake at 25 nmol/kg, ip administered daily for 4 weeks measured daily during compound dosing relative to control", "type": "functional", "design": "scale not given: the % may be the effect or the level left", "method_in_brief": "as §1"}, "Mus musculus [22]": {"tested_on": "Mus musculus", "test": "Antidiabetic activity in STZ/diet-induced obese C57BL/6 mouse assessed as reduction in size of white adipocytes at 25 nmol/kg, ip administered daily for 4 weeks measured post last dose", "type": "functional, organism-based"}, "INS1 [23]": {"tested_on": "INS1", "test": "Cytoprotective activity against STZ-induced oxidative stress in rat INS-1 cells assessed as cell death at 1 nM after 24 hrs by MTT assay (reference value: 45%)", "type": "functional"}, "[24]": {"test": "Stability of the compound in Sprague-Dawley rat plasma by LC-MS/MS analysis", "type": "ADME, cell-free", "method_in_brief": "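Compounds were incubated in plasma from adult male SD rats at 37 °C for up to 72 h. Samples at each time point underwent solid-phase extraction and LC-MS/MS analysis to follow degradation and derive half-life.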"}},
  "note": "The source made the active and inactive calls.",
  "data": [
    {"compound": "CC[C@H](C)[C@H](NC(=O)[C@H](Cc1ccccc1)NC(=O)[C@H](CCC(=O)O)NC(=O)[C@H](CCCCN)NC(=O)[C@H](C)NC(=O)[C@H](C)NC(=O)[C@H](CCC(N)=O)NC(=O)CNC(=O)[C@H](CCC(=O)O)NC(=O)[C@H](CC(C)C)NC(=O)[C@H](Cc1ccc(O)cc1)NC(=O)[C@H](CO)NC(=O)[C@H](CO)NC(=O)[C@@H](NC(=O)[C@H](CC(=O)O)NC(=O)[C@H](CO)NC(=O)[C@@H](NC(=O)[C@H](Cc1ccccc1)NC(=O)[C@@H](NC(=O)CNC(=O)[C@H](CCC(=O)O)NC(=O)CNC(=O)[C@@H](N)Cc1cnc[nH]1)[C@@H](C)O)[C@@H](C)O)C(C)C)C(=O)N[C@@H](C)C(=O)N[C@@H](Cc1c[nH]c2ccccc12)C(=O)N[C@@H](CC(C)C)C(=O)N[C@H](C(=O)N[C@@H](CCCCN)C(=O)NCC(=O)N[C@@H](CCCNC(=N)N)C(=O)N[C@@H](CSC1CC(=O)N(CCCCCCCCCCCC(=O)O)C1=O)C(N)=O)C(C)C", "note": "(some centres undefined)", "values": [
      {"measurement": "Activity", "setting": "Mus musculus [1]", "value": "Active"},
      {"measurement": "Activity", "setting": "Mus musculus [2]", "value": "inactive"},
      {"measurement": "Activity", "setting": "Mus musculus [3]", "value": "Active"},
      {"measurement": "Activity", "setting": "INS1 [4]", "value": "Active"},
      {"measurement": "Activity", "setting": "Mus musculus [5]", "value": "Active"},
      {"measurement": "Activity", "setting": "Rattus norvegicus [6]", "value": "6.7e+06", "unit": "nmol/L"},
      {"measurement": "Activity", "setting": "Mus musculus [7]", "value": "inactive"},
      {"measurement": "Activity", "setting": "Mus musculus [8]", "value": "Active"},
      {"measurement": "Time", "setting": "Mus musculus [9]", "value": 11.5, "unit": "h"},
      {"measurement": "Activity", "setting": "Mus musculus [10]", "value": "1.07e+07", "unit": "nmol/L"},
      {"measurement": "Activity", "setting": "Mus musculus [11]", "value": "Active"},
      {"measurement": "Activity", "setting": "Mus musculus [12]", "value": "Active"},
      {"measurement": "Time", "setting": "Mus musculus [13]", "value": 9.7, "unit": "h"},
      {"measurement": "Activity", "setting": "INS1 [14]", "value": "Active"},
      {"measurement": "Activity", "setting": "Mus musculus [15]", "value": 2.5, "unit": "ng/mL"},
      {"measurement": "Activity", "setting": "Mus musculus [16]", "value": "Active"},
      {"measurement": "Activity", "setting": "Mus musculus [17]", "value": "Active"},
      {"measurement": "Activity", "setting": "Mus musculus [18]", "value": "Active"},
      {"measurement": "Activity", "setting": "Mus musculus [19]", "value": "Active"},
      {"measurement": "Activity", "setting": "Rattus norvegicus [20]", "value": "Active"},
      {"measurement": "Activity", "setting": "Mus musculus [21]", "value": 24.9, "unit": "%"},
      {"measurement": "Activity", "setting": "Mus musculus [22]", "value": "Active"},
      {"measurement": "Activity", "setting": "INS1 [23]", "value": 28.8, "unit": "%"},
      {"measurement": "Stability", "setting": "[24]", "value": "Stable"}
    ]}
  ]
}
